Screening results (PubChem)
SMARCA2 activ: SMARCA2 (BRM) function activators, primary screen, cell-based, luminescence, high throughput. activation, % at 9.1 µM. MG213 cells, MMTV-luciferase reporter, dexamethasone, overnight. actives 1% (n = 370,000). AID 652017, 2013; in the data active = activation above about 7.8%;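 also: 0% = vehicle wells and 100% = reference activator wells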
DAX1 inh-1: DAX1 (NR0B1) inhibitors on StAR promoter, primary screen, cell-based, luminescence, SF-1 (NR5A1), full-length DAX-1 | HEK293T StAR-luciferase reporter, SF-1/DAX-1 repression relief | inhibition, % at 6.8 µM | actives 1.1% (n = 370,000);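 active = inhibition above the mean over all tested compounds plus 3 SD, cut at about 3.6% in these data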;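 also: 0% = DAX-1 cells with DMSO and 100% = cells lacking DAX-1 with DMSO; higher inhibition means more luminescence from relief of DAX-1 repression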
JMJD2C inh: inhibitors of GASC-1 histone demethylase, primary screen, biochemical, fluorescence, DELFIA europium | Lysine-specific demethylase 4C (Homo sapiens), Q9H3R0 | GST-JMJD2C(1-420) H3K9me3 demethylation | inhibition, % at 2.35 µM | actives 0.069% (n = 330,000) | AID 2099, 2009;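 active = more than half of a compound's replicate wells show inhibition beyond 50%, single wells judged on their own value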;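 also: signal counts dimethyl H3K9 product captured on neutravidin plate; 0% = median of DMSO wells and 100% = 0.3 times that DMSO median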
DAX1 inh-2: DAX1 (NR0B1) inhibitors, primary screen, cell-based, HEK293, Gal4-DAX1, luciferase luminescence; Nuclear receptor subfamily 0 group B member 1 (Homo sapiens), P51843; HEK293 Gal4-DAX1 luciferase reporter; inhibition, % at 6.75 µM; actives 0.99% (n = 340,000);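 active = inhibition above the mean over all tested compounds plus 3 SD, cut at about 4.2% in these data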;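 also: 0% = DAX1-transfected cells with DMSO and 100% = empty-vector control cells with DMSO; inhibition shows as a rise in luminescence from relieved DAX1 repression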
Target sequence (P51843 207-470 limits assumed): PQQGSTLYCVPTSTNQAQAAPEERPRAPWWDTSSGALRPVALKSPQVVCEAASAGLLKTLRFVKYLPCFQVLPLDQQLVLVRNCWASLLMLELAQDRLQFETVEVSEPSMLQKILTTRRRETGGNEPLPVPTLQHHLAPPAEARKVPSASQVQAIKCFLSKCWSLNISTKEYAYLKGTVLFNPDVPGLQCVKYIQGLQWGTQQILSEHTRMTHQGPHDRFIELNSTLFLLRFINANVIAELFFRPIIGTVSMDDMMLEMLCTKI
NR2E3 ag-1: NR2E3 agonists in two-hybrid cells, primary screen, cell-based, luminescence, CHO-S, Gal4-NCOR/VP16-NR2E3. luciferase. inhibition of corepressor binding, % at 3.98 µM. actives 0.35% (n = 360,000);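 active = inhibition above the mean of all tested compounds plus 3 SD, cut at about 70% in these data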;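 also: 0% = DMSO with NR2E3 transfected cells and 100% = cells lacking NR2E3 construct; higher means lower luciferase signal from less NR2E3 corepressor binding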
Target sequence (Q9Y5X4 whole entry, looked up, the tested form may be a part): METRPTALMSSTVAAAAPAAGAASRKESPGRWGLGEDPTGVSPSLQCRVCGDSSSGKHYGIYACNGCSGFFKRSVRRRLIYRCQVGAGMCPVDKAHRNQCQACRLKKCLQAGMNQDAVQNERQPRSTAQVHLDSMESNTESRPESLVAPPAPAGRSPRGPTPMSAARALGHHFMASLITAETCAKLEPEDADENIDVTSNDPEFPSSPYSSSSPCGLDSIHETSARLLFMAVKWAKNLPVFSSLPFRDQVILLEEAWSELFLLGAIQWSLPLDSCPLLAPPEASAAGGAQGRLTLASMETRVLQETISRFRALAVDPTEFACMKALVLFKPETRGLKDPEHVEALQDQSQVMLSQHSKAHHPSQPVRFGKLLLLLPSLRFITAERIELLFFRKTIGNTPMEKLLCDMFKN
NR2E3 ag-2: inhibitors of NR2E3-RetCOR corepressor binding, primary screen, NR2E3 agonist project, biochemical, TR-FRET, GST-NR2E3, biotin-RetCOR; Photoreceptor-specific nuclear receptor (Homo sapiens), Q9Y5X4; AID 2300, 2010; actives 0.12% (n = 320,000); 1536-well; inhibition of corepressor binding, % at 4.78 µM;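 active = percent inhibition above the cutoff of mean plus 3 SD of all tested compounds, set per screening campaign, cut at about 20% in these data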;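 also: 0% = DMSO wells and 100% = biotin wells as full block of FRET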
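Material: NR2E3–RetCOR corepressor complex / Amount: 1.35 nM GST-NR2E3 / Medium: Tris pH 7.5 / Compound: single nominal compound dose of 4.8 µM / Incubation: 5 h at 4 °C / Technique: TR-FRET, Eu(K)-anti-GST donor, streptavidin-D2 acceptor, ex 340, em 617/671 nm / Read-out basis: percent loss of FRET ratio relative to control wells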
DAX1 conf: DAX1 (NR0B1) inhibitors relieving SF-1 repression, confirmation, cell-based, luminescence, HEK293T, full-length DAX-1, SF-1 activated StAR promoter; HEK293T StAR-promoter luciferase reporter, SF-1/DAX-1 repression; actives 87% (n = 2,400); shares compounds with DAX1 inh-1; AID 652134, 2013; inhibition, % at 6.8 µM;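 active = inhibition above the average of every tested compound plus 3 SD, cut at about 3.8% in these data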;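 also: 0% = DAX-1 cells with DMSO and 100% = no DAX-1 control cells with DMSO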
SF1 AF2mut Luc: StAR reporter signal changes without DAX1, counter-screen for DAX1 inhibitor project, cell-based, luminescence, AF-2 mutant SF-1, transactivation. shares compounds with DAX1 inh-1. HEK293 StAR-luciferase, SF-1 AF2 mutant. inhibition, % at 6.8 µM. actives 78% (n = 2,400);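 active = inhibition above the mean of all tested compounds plus 3 SD, cut at about 3% in these data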;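 also: 0% = DAX-1 transfected cells with DMSO and 100% = cells without DAX-1 with DMSO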
SMARCA2 act conf: SMARCA2 (BRM) function activators, confirmation, cell-based, luminescence, triplicate; MG213 cells, MMTV-luciferase with dexamethasone, overnight; MG213 cells expressing E1A, Rb sequestered; DMSO wells 0%, reference activator 100%; actives 30% (n = 3,500); activation, % at 9.1 µM; AID 652260, 2013; shares compounds with SMARCA2 activ;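 active = activation above its plate's cutoff, the mean activation of tested wells plus 3 SD, cut at about 7.9% in these data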
GAL4-VP16 Luc: GAL4-VP16 luciferase reporter activation, counter-screen for SMARCA2 (BRM) activator project, cell-based, pG5luc, luminescence, high throughput; shares compounds with SMARCA2 activ; actives 41% (n = 3,500); HEK293 GAL4-VP16 pG5luc reporter; scaled: DMSO wells 0%, SAHA wells 100%; activation, % at 9.1 µM;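 active = activation above the solvent-only control well mean plus 3 SD, averaged across control plates, cut at about 5.2% in these data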
* marks the source's active call; other numbers are inactive results; i = inactive; x = no result shown. Most compounds without a hit are left out; they make up all but 3.2% or so of the library.

SMILES	SMARCA2 activ	DAX1 inh-1	JMJD2C inh	DAX1 inh-2	NR2E3 ag-1	NR2E3 ag-2	SMARCA2 act conf	GAL4-VP16 Luc	others
Clc1ccc(N2CCN(Cc3ccccc3Cl)CC2)cc1	8.2*	0.0	-6.9	-0.7	-1.4	1.4	1.1	1.4
COC(=O)C(O)(c1ccc(NC(=O)NC2CCCCC2)cc1)C(F)(F)F (stereo unspecified)	10.3*	1.8	-2.0	0.9	-47.4	1.1	7.8	5.2*
CC(C)(C)OC(=O)NCCCCC(N)[P+](=O)O (stereo unspecified)	-1.8	0.3	x	x	x	x	x	x
CCOC(=O)c1c(C)[nH]c(C(=O)C(C)N2CCCC2)c1C (stereo unspecified)	8.4*	-0.2	-12.9	-0.9	11.7	1.8	0.3	0.9
O=C(NCCN1CCC2(CC1)C(=O)NCN2c1ccccc1)c1ccc(F)cc1F	-3.6	-0.9	x	x	x	x	x	x
COc1cccc(C(c2nnnn2-c2c(C)cccc2C)N2CCC(n3c(=O)[nH]c4ccccc43)CC2)c1OC (stereo unspecified)	-3.3	-5.0	x	x	2.4	x	x	x
Cc1cc2c(cc1C)NP(=S)(c1ccccc1)N2	9.3*	10.5*	x	0.5	-99.4	x	6.3	8.3*	DAX1 conf=13.1*;SF1 AF2mut Luc=8.4*
Cc1ccccc1CN1Cc2cnnn2-c2ccccc2C1C#N (stereo unspecified)	9.2*	-4.5	x	-2.8	6.6	x	-9.2	-1.0
CN1OC[C@@H]2CN3C4(C[C@@H]21)c1ccccc1C3(c1ccccc1)c1ccccc14	-2.2	-0.4	x	x	x	x	x	x
O=c1[nH]c(=S)[nH]c(O)c1N=Nc1ccc(S(=O)(=O)N2CCc3ccccc32)cc1	14.4*	-1.9	3.9	-1.7	-2.2	3.0	11.5*	-0.5
O=C(c1cc(S(=O)(=O)N2CCCCC2)ccc1F)N1CCC2(CC1)OCCO2	8.1*	-0.1	-0.2	0.0	-1.2	2.6	-4.9	0.3
COc1ccc(CN2Cc3cc(-c4ccccc4)ccc3-n3nncc3C2)cc1	-5.6	-0.6	x	x	-4.5	x	x	x
NC(Cc1ccccc1)c1csc(Nc2ccccn2)n1 (stereo unspecified)	13.1*	1.7	x	x	-54.8	x	8.2*	-0.2
CCOC(=O)c1c(C)[nH]c(C(=O)C(Cc2ccccc2)N(C)C)c1C (stereo unspecified)	2.8	-0.9	2.0	0.4	-80.1	4.5	x	x
OC12ONC(c3ccccn3)C1N1CCC2CC1 (stereo unspecified)	10.0*	0.0	-28.3	-0.5	27.3	1.2	2.4	1.5
CC(C)(C#CC(=O)O)OOC(c1ccccc1)(c1ccccc1)c1ccccc1	-2.1	-0.7	21.2	0.9	3.8	0.4	x	x
CCOC(=O)CNC(=S)N1CC2C[C@@H](C1)Cn1c2cccc1=O	0.2	-0.4	2.7	-0.1	-8.4	0.8	x	x
COc1ccc(-c2nc3ccccc3c(=O)o2)cc1	9.8*	2.4	-3.9	0.4	-137.7	-1.3	8.7*	7.4*
CC(=O)OC(C)(C)/C=C/C(=O)[C@](C)(O)[C@H]1[C@H](O)C[C@@]2(C)[C@@H]3CC=C4[C@H](C[C@H](O)C(=O)C4(C)C)[C@]3(C)C(=O)C[C@]12C	x	x	x	-4.4	43.3	x	x	x
CCCCCCC(=O)N/N=C/c1c(O)n(CCc2ccccc2)c(=O)[nH]c1=O	8.7*	0.1	x	1.1	13.9	1.7	-0.2	-0.4
O=Cc1cn(Cc2ccccc2F)c2ccccc12	5.3	-1.4	6.6	-0.9	13.8	-2.1	x	x
COC(=O)C1=COC(C)C2CN3CCc4c([nH]c5cc(OC)ccc45)C3CC12 (stereo unspecified)	0.5	-0.7	x	x	-2.9	x	x	x
O=C(NCCN1CCC2(CC1)C(=O)NCN2c1ccccc1)c1ccc(OC(F)(F)F)cc1	0.1	-0.6	x	x	x	x	x	x
O=C(NCCN1CCC2(CC1)C(=O)NCN2c1ccccc1)c1cc(C(F)(F)F)ccc1C(F)(F)F	-1.9	-0.8	x	x	x	x	x	x
CN/C=C(/Cl)P(=O)(OC(C)C)OC(C)C	8.0*	-0.2	x	-0.1	-7.1	2.7	3.8	-0.9
SMILES	SMARCA2 activ	DAX1 inh-1	JMJD2C inh	DAX1 inh-2	NR2E3 ag-1	NR2E3 ag-2	SMARCA2 act conf	GAL4-VP16 Luc	others
Fc1cccc(F)c1-c1nc(-c2ccc(Cl)cc2)no1	8.2*	0.2	2.2	2.2	-62.9	-3.6	13.2*	2.9
CN(C)C(=O)Oc1cccc(-c2cn3cc(Cl)ccc3n2)c1	26.3*	0.7	14.2	-0.9	-78.2	0.8	17.5*	6.3*
CC1CCN(CC(=O)c2ccc3c(c2)OCCO3)CC1	8.0*	8.0*	i	3.1	-66.5	2.8	7.2	9.6*	DAX1 conf=14.3*;SF1 AF2mut Luc=8.6*
O=C(NCCN1CCC2(CC1)C(=O)NCN2c1ccccc1)c1ccc(Cl)c(Cl)c1	0.8	1.1	x	x	x	x	x	x
COc1ccc(CN2Cc3cc(-c4ccc(OC)cc4)ccc3-n3nncc3C2)cc1	8.0*	-1.9	x	x	-5.7	x	2.3	1.7
CC(C)c1ccc(N=Nc2c(O)[nH]c(=O)[nH]c2=O)cc1	-0.8	0.7	4.8	x	-25.5	0.8	x	x
O=c1[nH]c(=S)[nH]c(O)c1N=Nc1ccc(SC(F)F)cc1	11.1*	2.5	-2.9	-0.1	-85.8	-2.3	12.0*	10.0*
